pKi: −log10 of the molar value.

Our source for the Ki values is ChEMBL document CHEMBL2401625, “Synthesis and evaluation of pharmacological properties of some new xanthone derivatives with piperazine moiety” (Bioorg Med Chem Lett, 2013).

A short description of experiment [1]: Displacement of [3H]CGP-12177 from beta1-adrenergic receptor in rat cerebral cortex after 60 mins by scintillation counting. Format: tissue-based. The procedure, abridged: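 Radioligand binding on rat brain tissue membranes, run in 96-well format. Ki was calculated by the Cheng–Prusoff equation.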
Experiment [2] addresses 5-hydroxytryptamine receptor 7 (Homo sapiens, UniProt P34969). Put plainly: Displacement of [3H]5-CT from human 5HT7b receptor expressed in HEK293 cells after 1 hr. Format: cell-based.
For experiment [3], the target named is T1, Adrenergic receptor alpha-1 (Rattus norvegicus, UniProt P15823+P23944+P43140).
T1 sequence (P15823 whole entry): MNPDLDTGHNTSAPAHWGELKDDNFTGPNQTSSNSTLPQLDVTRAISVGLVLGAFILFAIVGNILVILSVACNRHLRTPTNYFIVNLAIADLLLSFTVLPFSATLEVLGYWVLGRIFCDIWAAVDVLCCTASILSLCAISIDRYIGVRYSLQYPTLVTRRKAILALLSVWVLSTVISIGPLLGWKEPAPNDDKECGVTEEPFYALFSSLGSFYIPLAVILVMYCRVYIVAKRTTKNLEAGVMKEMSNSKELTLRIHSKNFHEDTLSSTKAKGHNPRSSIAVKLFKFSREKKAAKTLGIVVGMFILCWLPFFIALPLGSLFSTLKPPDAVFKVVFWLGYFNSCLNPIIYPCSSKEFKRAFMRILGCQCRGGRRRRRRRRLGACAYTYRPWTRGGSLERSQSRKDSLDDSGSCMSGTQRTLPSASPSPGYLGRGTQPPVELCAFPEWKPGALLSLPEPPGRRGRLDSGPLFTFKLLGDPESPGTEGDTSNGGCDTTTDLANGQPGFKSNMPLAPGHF
T1 sequence (P23944 whole entry): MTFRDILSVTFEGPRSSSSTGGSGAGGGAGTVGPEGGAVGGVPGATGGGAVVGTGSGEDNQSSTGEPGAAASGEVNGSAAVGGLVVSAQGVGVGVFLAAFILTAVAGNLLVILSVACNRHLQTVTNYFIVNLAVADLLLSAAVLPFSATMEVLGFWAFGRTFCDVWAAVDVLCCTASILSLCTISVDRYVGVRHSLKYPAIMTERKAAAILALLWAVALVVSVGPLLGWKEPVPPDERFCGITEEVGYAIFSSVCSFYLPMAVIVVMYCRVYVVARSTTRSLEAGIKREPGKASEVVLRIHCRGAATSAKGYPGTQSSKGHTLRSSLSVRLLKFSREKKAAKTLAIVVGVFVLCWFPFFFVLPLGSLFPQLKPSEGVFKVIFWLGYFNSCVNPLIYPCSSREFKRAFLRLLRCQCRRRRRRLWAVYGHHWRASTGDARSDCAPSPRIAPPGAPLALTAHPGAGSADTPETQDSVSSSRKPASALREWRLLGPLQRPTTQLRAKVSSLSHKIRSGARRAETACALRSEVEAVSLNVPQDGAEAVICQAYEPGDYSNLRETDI
T1 sequence (P43140 whole entry): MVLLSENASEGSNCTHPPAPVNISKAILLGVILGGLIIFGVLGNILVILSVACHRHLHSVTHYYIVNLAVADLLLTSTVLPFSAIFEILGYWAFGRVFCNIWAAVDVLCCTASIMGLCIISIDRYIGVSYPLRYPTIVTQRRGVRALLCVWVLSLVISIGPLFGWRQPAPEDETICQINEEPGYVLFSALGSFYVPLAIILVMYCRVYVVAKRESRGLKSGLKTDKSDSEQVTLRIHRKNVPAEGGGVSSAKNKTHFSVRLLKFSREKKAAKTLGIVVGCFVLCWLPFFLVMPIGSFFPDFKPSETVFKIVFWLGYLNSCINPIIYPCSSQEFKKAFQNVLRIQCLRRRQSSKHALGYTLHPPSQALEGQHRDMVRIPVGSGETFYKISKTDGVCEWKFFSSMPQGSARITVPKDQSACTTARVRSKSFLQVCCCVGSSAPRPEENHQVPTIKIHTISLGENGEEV
Put plainly: Displacement of [3H]prazosin from alpha1-adrenergic receptor in rat cerebral cortex after 30 mins by scintillation counting. The format is tissue-based. The procedure, abridged:
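Radioligand binding on rat brain tissue membranes, run in 96-well format. [3H]prazosin was used for α1 (n = 2) and [3H]CGP-12177 for β1 (n = 2). Ki was calculated by the Cheng–Prusoff equation.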

For experiment [4], the target named is 5-hydroxytryptamine receptor 6 (Homo sapiens, UniProt P50406). Put plainly: Displacement of [3H]LSD from human 5HT6 receptor expressed in HEK293 cells after 1 hr. Format: cell-based.
Experiment [5] deals with T2, 5-hydroxytryptamine receptor 1A (Homo sapiens, UniProt P08908).
T2 sequence (P08908 whole entry): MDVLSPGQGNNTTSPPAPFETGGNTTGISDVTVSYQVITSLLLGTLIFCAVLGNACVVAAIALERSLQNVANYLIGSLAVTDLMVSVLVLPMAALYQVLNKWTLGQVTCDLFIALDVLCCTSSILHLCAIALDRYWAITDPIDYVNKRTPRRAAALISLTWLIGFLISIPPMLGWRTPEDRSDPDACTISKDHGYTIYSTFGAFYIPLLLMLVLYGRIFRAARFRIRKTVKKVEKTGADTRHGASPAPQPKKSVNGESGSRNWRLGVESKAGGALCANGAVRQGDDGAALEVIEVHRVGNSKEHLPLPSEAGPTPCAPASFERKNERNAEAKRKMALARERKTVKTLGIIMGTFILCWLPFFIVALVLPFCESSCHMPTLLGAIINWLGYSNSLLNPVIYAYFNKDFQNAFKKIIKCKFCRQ
Put plainly: Displacement of [3H]8-OH-DPAT from human 5HT1A receptor expressed in HEK293 cells after 1 hr. Format: cell-based.

Sequence of 5-hydroxytryptamine receptor 6 (P50406 whole entry): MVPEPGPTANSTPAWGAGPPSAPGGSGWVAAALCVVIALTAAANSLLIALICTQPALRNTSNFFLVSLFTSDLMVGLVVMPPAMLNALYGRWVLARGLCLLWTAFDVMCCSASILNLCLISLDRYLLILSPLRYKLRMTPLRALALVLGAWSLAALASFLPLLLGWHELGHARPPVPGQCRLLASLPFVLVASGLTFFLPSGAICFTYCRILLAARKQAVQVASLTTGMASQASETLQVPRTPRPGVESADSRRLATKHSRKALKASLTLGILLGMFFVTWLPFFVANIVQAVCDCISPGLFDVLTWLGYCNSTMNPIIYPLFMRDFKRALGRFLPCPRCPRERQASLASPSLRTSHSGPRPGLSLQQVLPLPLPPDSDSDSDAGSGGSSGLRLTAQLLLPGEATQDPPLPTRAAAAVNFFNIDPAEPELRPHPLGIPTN
Sequence of 5-hydroxytryptamine receptor 7 (P34969 whole entry): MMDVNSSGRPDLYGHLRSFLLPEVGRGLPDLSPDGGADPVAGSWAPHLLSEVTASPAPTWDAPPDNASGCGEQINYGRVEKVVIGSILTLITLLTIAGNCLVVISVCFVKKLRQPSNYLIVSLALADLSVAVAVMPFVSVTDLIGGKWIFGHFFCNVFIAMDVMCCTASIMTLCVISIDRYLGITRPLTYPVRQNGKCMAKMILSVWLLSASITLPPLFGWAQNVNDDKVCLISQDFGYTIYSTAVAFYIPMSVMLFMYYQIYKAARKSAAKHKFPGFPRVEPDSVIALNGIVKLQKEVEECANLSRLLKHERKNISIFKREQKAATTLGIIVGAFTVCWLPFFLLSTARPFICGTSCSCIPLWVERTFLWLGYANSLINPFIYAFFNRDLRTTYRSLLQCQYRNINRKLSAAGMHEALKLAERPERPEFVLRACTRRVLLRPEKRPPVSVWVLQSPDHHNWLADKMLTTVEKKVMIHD

`COc1ccccc1N1CCN(Cc2ccc3oc4ccccc4c(=O)c3c2)CC1.Cl`: the pKi in experiment [1] is less than 5.00; in experiment [2], 6.37; in experiment [4], 5.23; in experiment [5], 6.93. Also, the Ki in experiment [3] was determined as 3660 nM.
On to `COc1ccc2c(=O)c3cc(CN4CCN(c5ccccc5OC)CC4)ccc3oc2c1.Cl`, for which the pKi is less than 4.52 in experiment [1], 5.94 in experiment [2], 4.87 in experiment [4] and 6.37 in experiment [5]. Also, in experiment [3], the Ki came to 380 nM.
